Measurements reported in the array DNA melting data of Ke et al. (doi:10.1101/2024.01.08.574731).

Assays:
[1] = folding enthalpy; higher = less favourable; fluorescence melt of hairpins on a sequencing array, two-state fit; conditions: sodium 0.088 M
Method in brief: (§1)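 Cy3 signals were normalised both to pre-quench Cy3 and to control constructs. They came from library hairpins carrying annealed Cy3 and quencher oligos on a sequenced MiSeq flow cell, imaged in 50 mM Na-HEPES pH 8.0, 25 mM NaCl, in 2.5 °C steps up to 60 °C. Bootstrapped two-state fits gave melting temperature and folding enthalpy, and four replicates were combined by inverse variance. Fitted temperatures were then raised by 9.35 °C to match UV melts.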

[2] = melting temperature; fluorescence melt of hairpins on a sequencing array, two-state fit, raised by 9.35 °C to match UV melts; conditions: sodium 0.088 M
Method in brief: as §1

| Sequence | folding enthalpy [1] [kcal/mol] | Tm [2] [°C] |
| --- | --- | --- |
| GACTCCGAAAGGAGCGTC ((((((....)))..))) | -13.4 | 49.9 |
| GATCCACGTGTGGATC ((((((....)))))) | -44.5 | 65.9 |
| GGTTTTGGAAACAAAATC (.(((((....))))).) | -33.4 | 41.5 |
| CGCCGCGGAAACGCGCG (((.(((....)))))) | -16.6 | 66.6 |
| GGGGGGGGAAACCTCCCC ((((.((....)).)))) | -34 | 59.9 |
| GATCCGGTTACGGATC ((((((....)))))) | -36.9 | 68.5 |
| GCGATCGATCGC ((((....)))) | -41.2 | 56.5 |
| GATCGACTGTCGATC ((((((...)))))) | -49 | 51.4 |
| GCAAATGCGAAAGCATGC (((..(((....)))))) | -15 | 51.4 |
| GGTCCTGGAAACAGGGCC ((.((((....)))).)) | -46.3 | 60.8 |
| GGTGTACGAAAGTATACC (((.(((....))).))) | -47.6 | 53.3 |
| GCTTCCGGAAACGGAAAC (.(((((....))))).) | -14.7 | 40.5 |
| GCGAATGCTCGC ((((....)))) | -11.5 | 57.7 |
| GATCTGAACACAGATC ((((((....)))))) | -34.7 | 48.4 |
| GTGTTACCGAAAGGTCAC (((..(((....)))))) | -23.6 | 43.6 |
| GTCTTCCGAAAGGACGAC (((.(((....))).))) | -40.7 | 48.6 |
| GCCGGGCGAAAGCCCAGC ((.((((....)))).)) | -15.8 | 64.8 |
| GTTTTCGGAAACGAAAAC (((((((....))))))) | -42.6 | 58.5 |
| GATCCCTTCCGGGATC ((((((....)))))) | -35.3 | 59.5 |
| GGGTTCGAAAGAATTCCC ((((((....)))..))) | -20.4 | 33.8 |
| GATCGAACTTCGATC ((((((...)))))) | -31.3 | 51 |
| GTCTTAGGAAACTAAGGC (.(((((....))))).) | -25.9 | 42.9 |
| GATCCGGATGCGGATC ((((((....)))))) | -35.4 | 58.5 |
| GGGATCACGAAAGTGCCC (((..(((....)))))) | -15.3 | 39.3 |

| Sequence | folding enthalpy [1] [kcal/mol] | Tm [2] [°C] |
| --- | --- | --- |
| GCTTTCGAAAGAAGAGC ((((((....))).))) | -17.5 | 37.3 |
| GATCCCATAAGGGATC ((((((....)))))) | -39.4 | 63.9 |
| GGAGTGCGAAAGCATTCC (((.(((....))).))) | -30.4 | 58.1 |
| GATCTTAATAAAGATC ((((((....)))))) | -28.5 | 40.9 |
| GCGTACGAAAGTATCCGC ((((((....)))..))) | -23.5 | 38.6 |
| GTCGACCCGAAAGGGGAC (((..(((....)))))) | -13.4 | 40 |
| GCCCGGTCGAAAGACGGC (((..(((....)))))) | -18.1 | 51.7 |
| GTCTTGCGAAAGCATGAC (((.(((....))).))) | -37.7 | 56.1 |
| GTGAGCGCGAAAGCGCAC (((..(((....)))))) | -11.1 | 52.2 |
| GGGCTCCCGAAAGGGCCC (((..(((....)))))) | -29.5 | 56 |
| GGACTTGGAAACAAGTCC (((((((....))))))) | -51.1 | 64.7 |
| GGACAACGAAAGTTTTCC (((.(((....))).))) | -29.2 | 41.2 |
| GTCCCACGAAAGTGTGAC (((.(((....))).))) | -33 | 50.4 |
| GATCAAAAATTTGATC ((((((....)))))) | -28.7 | 39 |
| GTCATGACGAAAGTCGAC (((..(((....)))))) | -14.9 | 38.6 |
| GGTTTGGGAAACCAAGCC ((.((((....)))).)) | -33.5 | 49.9 |
| GGTATGGGAAACCGTACC ((((.((....)).)))) | -38.5 | 50.5 |
| GTTTTCCGAAAGGAAAC (((.(((....)))))) | -13.6 | 47.8 |
| GCTGACCGAAAGGTAAGC (((.(((....))).))) | -33.5 | 57.8 |
| GTTATCGAAAGATGAAC ((((((....))).))) | -13.2 | 26.4 |
| GCGAAGCGAAAGCTAGGC ((..(((....)))..)) | -5.32 | 40.9 |
| GGTTTTGGAAACAAAGCC ((.((((....)))).)) | -29.1 | 46 |
| GATCTATGCTAGATC ((((((...)))))) | -23.4 | 40.4 |
| GGTCTCGAAAGAGTTACC ((((((....)))..))) | -17.3 | 32.3 |

| Sequence | folding enthalpy [1] [kcal/mol] | Tm [2] [°C] |
| --- | --- | --- |
| GGCGCCGAAAGGCTAGCC ((((((....)))..))) | -21.6 | 61.7 |
| GAAGCACGAAAGTGATTC (((.(((....))).))) | -35.1 | 60 |
| GCGTACCGACGC ((((....)))) | -22.5 | 50.9 |
| GATCGTGTATACGATC ((((((....)))))) | -46 | 62.1 |
| GCCATGCGAAAGCAGGC (((.(((....)))))) | -21.8 | 64.4 |
| GATCGGCTGGCCGATC ((((((....)))))) | -38.2 | 68.3 |
| AGAACCAGAAATGGTTCT (((((((....))))))) | -31.4 | 55.2 |
| GATCCTTGTAGGATC ((((((...)))))) | -34.4 | 55.1 |
| GTTCACTCGAAAGAGAAC (((..(((....)))))) | -9.99 | 27.8 |
| GGTTGCGAAAGCATTACC ((((((....)))..))) | -17.7 | 37.8 |
| GTAACAGGAAACTGCTAC (((.(((....))).))) | -29.1 | 32 |
| GATCACCCGAGTGATC ((((((....)))))) | -41.3 | 57 |
| GCGCAGCGAAAGCGGTGC ((.(.((....)).).)) | -16.5 | 61.5 |
| GCTTTTGGAAACAAGAGC (((.(((....))).))) | -20 | 41 |
| GCGTTGTACGC ((((...)))) | -19 | 65.8 |
| GACCCAGGAAACTAGGTC ((((.((....)).)))) | -26.7 | 36 |
| GTGCGGGGAAACTCGCGC (.(((.(....).))).) | -24 | 53.5 |
| GCTCTGCGAAAGCGTAGC (((..((....))..))) | -17.6 | 38.2 |
| GATCGTGAAGACGATC ((((((....)))))) | -31.5 | 57 |
| GACCCCGGAAACGGGATC ((.((((....)))).)) | -16.3 | 45.8 |
| CGTCACGGAAACGTACG (((.(((....)))))) | -22.8 | 40 |
| GTCACCGAAAGGTAGGAC ((((((....)))..))) | -17.2 | 37.4 |
| GGGTAGTCGAAAGACCCC (((..(((....)))))) | -20.5 | 45.4 |
| GTCATCGAAAGATACGAC ((((((....)))..))) | -20.9 | 35 |

| Sequence | folding enthalpy [1] [kcal/mol] | Tm [2] [°C] |
| --- | --- | --- |
| GATAGGGGAAACCCTGTC ((.((((....)))).)) | -25.4 | 43.7 |
| GATCTATTTTAGATC ((((((...)))))) | -32.7 | 41.7 |
| GATCATGTTCATGATC ((((((....)))))) | -43.1 | 52.5 |
| GTGTACGAAAGTATCCAC ((((((....)))..))) | -18.3 | 26.4 |
| GCGCTTCGAAAGAAACGC (((.(((....))).))) | -38.8 | 54.5 |
| GATCCAGTGTTGGATC ((((((....)))))) | -36.9 | 50.8 |
| GATCGCTCTGCGATC ((((((...)))))) | -41.8 | 68.5 |
| GTCCCCGAAAGGGCTGAC ((((((....)))..))) | -11.7 | 34.8 |
| GAAAACGAAAGTTTCTTC ((((((....)))..))) | -35 | 46.6 |
| GTGCAGAAATGCAC (((((....))))) | -25.6 | 57.1 |
| GTTCCCGAAAGGGAAAC ((((((....))).))) | -12.6 | 49.6 |
| GCGTTGCGAAAGCACTGC ((..(((....)))..)) | -18.2 | 46.1 |
| GATTGTGAAAACAATC ((((((....)))))) | -35.9 | 51.4 |
| GGGTAGACGAAAGTCCCC (((..(((....)))))) | -18.6 | 46.5 |
| GCGGCTTCGAAAGAACGC (((..(((....)))))) | -21.4 | 44.6 |
| GATCTGTATACAGATC ((((((....)))))) | -40.8 | 54.3 |
| GATCTAAGATAGATC ((((((...)))))) | -20.6 | 37.9 |
| GATTAGCGAAAGCTGATC (((.(((....))).))) | -31 | 51.1 |
| GTATCAGGAAACTGATGC (.(((((....))))).) | -24.8 | 45 |
| GATCCGTCCTCGGATC ((((((....)))))) | -48.3 | 58 |
| GATCCCGGTGGGATC ((((((...)))))) | -29.6 | 65.7 |
